One block for each molecule: values may come before it. Active and inactive are the calls of the source. No cut-off for these calls is given here.
How the values were obtained:
[1] = biological target: T1, 5-hydroxytryptamine receptor 6 (Homo sapiens, UniProt P50406); test: Antagonist activity at human recombinant 5HT6 receptor expressed in HEK293 cells assessed as inhibition of serotonin-induced cAMP production after 2 hrs; assay type: functional, cell-based
How it was run: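 Tetracycline-induced (1 ug/mL, day before) T-Rex HEK cells expressing 5-HT6R, EDTA-harvested, in HBSS/5 mM HEPES pH 7.4/0.05% BSA with IBMX; ~4000 cells/well. Compound premixed with serotonin (final 10 nM, 0.32% DMSO), 2 h; cAMP by LANCE kit. Duplicates; 4-parameter IC50; Ki = IC50/(1+[Ag]/EC50), serotonin EC50 measured on same plates.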

[2] = biological target: T1, 5-hydroxytryptamine receptor 6; test: Displacement of [3H]lysergic acid diethylamide from human recombinant 5HT6 receptor
[3] = Binding affinity to GABAA receptor flunitrazepam binding site at 10 uM by radioligand binding assay
How it was run: (§1)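 Outsourced competitive radioligand displacement against target-specific labelled ligands, using the contractor's own protocol for each target. Single test concentration; duplicates, mean ± SD.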

[4] = Binding affinity to GABAB receptor at 10 uM by radioligand binding assay; how it was run: as §1
[5] = Binding affinity to sigma2 receptor at 10 uM by radioligand binding assay
How it was run: (§2)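 Panel screen of 56 targets (GPCRs, ion channels, transporters) run by a contract lab under its own protocols; each target scored by competition of a single 10 µM compound concentration with its target-specific radioligand, given as percent displacement; duplicates, mean ± SD.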

[6] = biological target: 5-hydroxytryptamine receptor 1A (Homo sapiens) (UniProt P08908); test: Binding affinity to 5HT1A receptor at 10 uM by radioligand binding assay; how it was run: as §1
[7] = biological target: 5-hydroxytryptamine receptor 2C (Homo sapiens) (UniProt P28335); test: Binding affinity to 5HT2C receptor at 10 uM by radioligand binding assay; how it was run: as §1
[8] = Binding affinity to NMDA receptor phencyclidine binding site at 10 uM by radioligand binding assay; how it was run: as §1
[9] = biological target: Histamine H3 receptor (Homo sapiens) (UniProt Q9Y5N1); test: Binding affinity to Histaminergic H3 receptor at 10 uM by radioligand binding assay; how it was run: as §1
[10] = Binding affinity to Nicotinic receptor at 10 uM by radioligand binding assay; how it was run: as §1
[11] = biological target: Death-associated protein kinase 3 (Homo sapiens) (UniProt O43293); test: Binding affinity to DAPK3 at 10 uM by radioligand binding assay; how it was run: as §1
[12] = Binding affinity to imidazoline I2 receptor at 10 uM by radioligand binding assay; how it was run: as §2
[13] = biological target: Alpha-1B adrenergic receptor (Homo sapiens) (UniProt P35368); test: Binding affinity to Adrenergic Alpha-1B receptor at 10 uM by radioligand binding assay; how it was run: as §1
[14] = biological target: Muscarinic acetylcholine receptor M1 (Homo sapiens) (UniProt P11229); test: Binding affinity to Muscarinic M1 receptor at 10 uM by radioligand binding assay; how it was run: as §1
[15] = biological target: Adenosine receptor A2a (Homo sapiens) (UniProt P29274); test: Binding affinity to Adenosinergic A2A receptor at 10 uM by radioligand binding assay; how it was run: as §1
[16] = biological target: Histamine H2 receptor (Homo sapiens) (UniProt P25021); test: Binding affinity to Histaminergic H2 receptor at 10 uM by radioligand binding assay; how it was run: as §1
[17] = Binding affinity to NMDA receptor glycine binding site at 10 uM by radioligand binding assay; how it was run: as §1
[18] = biological target: D(2) dopamine receptor (Homo sapiens) (UniProt P14416); test: Binding affinity to Dopaminergic D2L receptor at 10 uM by radioligand binding assay; how it was run: as §1
Homo sapiens = species: Homo sapiens; test: Ratio of Ki for human recombinant 5HT6 receptor to Ki for human recombinant 5HT2B receptor
[19] = Binding affinity to L-type calcium channel dihydropyridine binding site at 10 uM by radioligand binding assay; how it was run: as §1
[20] = Binding affinity to Dopaminergic D4.7 receptor at 10 uM by radioligand binding assay; how it was run: as §1
[21] = biological target: Muscarinic acetylcholine receptor M3 (Homo sapiens) (UniProt P20309); test: Binding affinity to Muscarinic M3 receptor at 10 uM by radioligand binding assay; how it was run: as §1
HEK293 = test: Ratio of IC50 for human recombinant 5HT6 receptor expressed in human HEK293 cells to IC50 for human recombinant 5HT2B receptor expressed in human HEK293 cells; assay type: cell-based
How it was run: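 5-HT6 arm: tetracycline-induced (1 ug/mL, day before) T-Rex 5-HT6R-HEK cells, ~4000 cells/well in HBSS/5 mM HEPES pH 7.4/0.05% BSA, 500 µM IBMX final; compound with 10 nM serotonin, 2 h; cAMP by LANCE TR-FRET. 5-HT2B arm: Fura-2-loaded 5-HT2BR-HEK cells in cuvette, 340/380 nm excitation, 510 nm emission, response to 5 µM α-methylserotonin. IC50 from 4-parameter fits, duplicates.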

[22] = biological target: 5-hydroxytryptamine receptor 3A (Homo sapiens) (UniProt P46098); test: Binding affinity to 5HT3 receptor at 10 uM by radioligand binding assay; how it was run: as §1
[23] = Binding affinity to Dopaminergic D4.2 receptor at 10 uM by radioligand binding assay; how it was run: as §1
[24] = biological target: 5-hydroxytryptamine receptor 1B (Homo sapiens) (UniProt P28222); test: Binding affinity to 5HT1B receptor at 10 uM by radioligand binding assay; how it was run: as §1
[25] = biological target: Alpha-1A adrenergic receptor (Homo sapiens) (UniProt P35348); test: Binding affinity to Adrenergic alpha1A receptor at 10 uM by radioligand binding assay; how it was run: as §1
[26] = biological target: Adenosine receptor A1 (Homo sapiens) (UniProt P30542); test: Binding affinity to Adenosinergic A1 receptor at 10 uM by radioligand binding assay; how it was run: as §1
[27] = biological target: Mitogen-activated protein kinase 10 (Homo sapiens) (UniProt P53779); test: Binding affinity to MAPK10 at 10 uM by radioligand binding assay; how it was run: as §1
[28] = biological target: D(3) dopamine receptor (Homo sapiens) (UniProt P35462); test: Binding affinity to Dopaminergic D3 receptor at 10 uM by radioligand binding assay; how it was run: as §1
[29] = Binding affinity to Kainate receptor at 10 uM by radioligand binding assay; how it was run: as §1
[30] = biological target: Neuropeptide Y receptor type 1 (Homo sapiens) (UniProt P25929); test: Binding affinity to Neuropeptide Y Y1 receptor at 10 uM by radioligand binding assay; how it was run: as §1
[31] = Binding affinity to Sodium channel at 10 uM by radioligand binding assay; how it was run: as §2
[32] = Binding affinity to Potassium channel at 10 uM by radioligand binding assay; how it was run: as §2
[33] = biological target: Neuropeptide Y receptor type 2 (Homo sapiens) (UniProt P49146); test: Binding affinity to Neuropeptide Y Y2 receptor at 10 uM by radioligand binding assay; how it was run: as §1
[34] = biological target: Voltage-gated inwardly rectifying potassium channel KCNH2 (Homo sapiens, UniProt Q12809); test: Antagonist activity at human ERG by patch clamp method; assay type: functional
[35] = biological target: Sodium-dependent dopamine transporter (Homo sapiens) (UniProt Q01959); test: Binding affinity to Dopamine transporter at 10 uM by radioligand binding assay; how it was run: as §1
[36] = biological target: Death-associated protein kinase 2 (Homo sapiens) (UniProt Q9UIK4); test: Binding affinity to DAPK2 at 10 uM by radioligand binding assay; how it was run: as §1
[37] = biological target: Histamine H1 receptor (Homo sapiens) (UniProt P35367); test: Binding affinity to Histaminergic H1 receptor at 10 uM by radioligand binding assay; how it was run: as §1
[38] = biological target: D(4) dopamine receptor (Homo sapiens) (UniProt P21917); test: Binding affinity to Dopaminergic D4.4 receptor at 10 uM by radioligand binding assay; how it was run: as §1
[39] = biological target: Sigma non-opioid intracellular receptor 1 (Homo sapiens) (UniProt Q99720); test: Binding affinity to sigma 1 receptor at 10 uM by radioligand binding assay; how it was run: as §2
[40] = biological target: Alpha-1D adrenergic receptor (Homo sapiens) (UniProt P25100); test: Binding affinity to Adrenergic Alpha-1D receptor at 10 uM by radioligand binding assay; how it was run: as §1
[41] = biological target: Sodium-dependent serotonin transporter (Homo sapiens) (UniProt P31645); test: Binding affinity to Serotonin transporter at 10 uM by radioligand binding assay; how it was run: as §2
[42] = biological target: Mitogen-activated protein kinase 8 (Homo sapiens) (UniProt P45983); test: Binding affinity to MAPK8 at 10 uM by radioligand binding assay; how it was run: as §1
[43] = biological target: D(2) dopamine receptor (Homo sapiens) (UniProt P14416); test: Binding affinity to Dopaminergic D2S receptor at 10 uM by radioligand binding assay; how it was run: as §1
[44] = Binding affinity to N-type calcium channel at 10 uM by radioligand binding assay; how it was run: as §1
[45] = biological target: Alpha-2A adrenergic receptor (Homo sapiens) (UniProt P08913); test: Binding affinity to Adrenergic alpha2A receptor at 10 uM by radioligand binding assay; how it was run: as §1
[46] = Binding affinity to L-type calcium channel bezothiazepine binding site at 10 uM by radioligand binding assay; how it was run: as §1
[47] = biological target: Cyclin-dependent kinase 5 (Homo sapiens) (UniProt Q00535); test: Binding affinity to CDK5 at 10 uM by radioligand binding assay; how it was run: as §1
[48] = biological target: D(1A) dopamine receptor (Homo sapiens) (UniProt P21728); test: Binding affinity to Dopaminergic D1 receptor at 10 uM by radioligand binding assay; how it was run: as §1
[49] = Binding affinity to GABA transporter at 10 uM by radioligand binding assay; how it was run: as §1
[50] = Binding affinity to AMPA receptor at 10 uM by radioligand binding assay; how it was run: as §1
[51] = biological target: Sodium- and chloride-dependent glycine transporter 2 (Homo sapiens) (UniProt Q9Y345); test: Binding affinity to Glycine transporter at 10 uM by radioligand binding assay; how it was run: as §1
[52] = biological target: Muscarinic acetylcholine receptor M2 (Homo sapiens) (UniProt P08172); test: Binding affinity to Muscarinic M2 receptor at 10 uM by radioligand binding assay; how it was run: as §1
[53] = biological target: Substance-P receptor (Homo sapiens) (UniProt P25103); test: Binding affinity to tachykinin NK1 receptor at 10 uM by radioligand binding assay; how it was run: as §2
[54] = Binding affinity to GABAA receptor Ro-15-1788 binding site at 10 uM by radioligand binding assay; how it was run: as §1
[55] = biological target: Sodium-dependent noradrenaline transporter (Homo sapiens) (UniProt P23975); test: Binding affinity to norepinephrine transporter at 10 uM by radioligand binding assay; how it was run: as §2
[56] = biological target: Death-associated protein kinase 1 (Homo sapiens) (UniProt P53355); test: Binding affinity to DAPK1 at 10 uM by radioligand binding assay; how it was run: as §1

T1 sequence (P50406 whole entry): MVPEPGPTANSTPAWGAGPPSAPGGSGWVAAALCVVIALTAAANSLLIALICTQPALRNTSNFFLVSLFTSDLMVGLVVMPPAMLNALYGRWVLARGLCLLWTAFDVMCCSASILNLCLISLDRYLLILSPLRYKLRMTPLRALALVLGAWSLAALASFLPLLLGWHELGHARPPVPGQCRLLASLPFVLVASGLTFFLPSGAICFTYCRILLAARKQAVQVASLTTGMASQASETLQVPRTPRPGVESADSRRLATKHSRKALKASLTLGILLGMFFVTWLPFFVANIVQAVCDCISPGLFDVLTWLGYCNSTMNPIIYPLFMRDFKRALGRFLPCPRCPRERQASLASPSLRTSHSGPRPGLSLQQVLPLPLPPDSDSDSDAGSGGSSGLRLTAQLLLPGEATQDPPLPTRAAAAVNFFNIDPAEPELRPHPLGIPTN
Chain of D(2) dopamine receptor (Homo sapiens) (P14416 whole entry): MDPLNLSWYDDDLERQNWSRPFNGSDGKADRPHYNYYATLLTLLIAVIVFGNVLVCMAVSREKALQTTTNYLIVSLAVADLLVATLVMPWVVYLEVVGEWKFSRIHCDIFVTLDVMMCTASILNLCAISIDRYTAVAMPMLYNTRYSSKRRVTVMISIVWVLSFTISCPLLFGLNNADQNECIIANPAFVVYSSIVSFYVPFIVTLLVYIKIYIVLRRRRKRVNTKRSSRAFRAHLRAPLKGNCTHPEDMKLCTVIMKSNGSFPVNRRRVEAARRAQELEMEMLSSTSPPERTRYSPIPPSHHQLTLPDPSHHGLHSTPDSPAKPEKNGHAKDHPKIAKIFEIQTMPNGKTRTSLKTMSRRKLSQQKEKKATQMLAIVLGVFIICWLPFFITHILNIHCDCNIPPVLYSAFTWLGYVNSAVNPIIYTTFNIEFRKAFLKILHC
Chain of Muscarinic acetylcholine receptor M3 (Homo sapiens) (P20309 whole entry, looked up): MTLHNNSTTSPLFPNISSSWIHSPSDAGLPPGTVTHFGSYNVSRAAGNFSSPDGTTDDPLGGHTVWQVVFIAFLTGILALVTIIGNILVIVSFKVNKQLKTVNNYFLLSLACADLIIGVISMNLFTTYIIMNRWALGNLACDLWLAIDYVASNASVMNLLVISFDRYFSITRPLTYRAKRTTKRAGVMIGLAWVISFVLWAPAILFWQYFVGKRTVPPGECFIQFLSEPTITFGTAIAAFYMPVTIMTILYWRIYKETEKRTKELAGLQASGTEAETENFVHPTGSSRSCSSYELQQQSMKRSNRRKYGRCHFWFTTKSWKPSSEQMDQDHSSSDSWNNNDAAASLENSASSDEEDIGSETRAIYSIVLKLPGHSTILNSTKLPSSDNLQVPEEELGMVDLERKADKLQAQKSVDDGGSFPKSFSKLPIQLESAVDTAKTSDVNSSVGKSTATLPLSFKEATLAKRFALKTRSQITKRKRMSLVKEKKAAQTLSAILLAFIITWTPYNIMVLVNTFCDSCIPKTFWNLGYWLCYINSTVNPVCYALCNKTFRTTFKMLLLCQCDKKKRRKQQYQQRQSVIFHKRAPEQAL
Chain of Sodium- and chloride-dependent glycine transporter 2 (Homo sapiens) (Q9Y345 whole entry): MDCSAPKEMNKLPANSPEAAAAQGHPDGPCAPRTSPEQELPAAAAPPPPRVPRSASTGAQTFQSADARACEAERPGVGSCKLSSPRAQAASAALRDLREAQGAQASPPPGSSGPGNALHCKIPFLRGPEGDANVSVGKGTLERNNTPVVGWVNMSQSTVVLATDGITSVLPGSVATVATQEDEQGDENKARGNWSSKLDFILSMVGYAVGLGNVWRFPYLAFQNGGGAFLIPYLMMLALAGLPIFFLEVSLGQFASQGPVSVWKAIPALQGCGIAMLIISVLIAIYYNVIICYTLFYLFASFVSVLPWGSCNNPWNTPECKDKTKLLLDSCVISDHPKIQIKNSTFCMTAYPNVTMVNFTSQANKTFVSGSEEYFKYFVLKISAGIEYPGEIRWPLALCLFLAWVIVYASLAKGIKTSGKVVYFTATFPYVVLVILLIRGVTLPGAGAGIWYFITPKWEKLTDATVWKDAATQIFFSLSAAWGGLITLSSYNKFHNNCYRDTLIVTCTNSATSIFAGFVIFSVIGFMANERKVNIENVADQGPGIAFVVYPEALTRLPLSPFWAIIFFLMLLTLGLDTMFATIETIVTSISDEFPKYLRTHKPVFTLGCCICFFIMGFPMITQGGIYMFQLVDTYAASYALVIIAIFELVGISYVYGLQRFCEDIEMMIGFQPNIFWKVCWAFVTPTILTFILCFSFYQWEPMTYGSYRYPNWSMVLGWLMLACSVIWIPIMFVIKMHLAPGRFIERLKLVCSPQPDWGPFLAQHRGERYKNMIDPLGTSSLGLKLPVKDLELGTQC
Chain of Muscarinic acetylcholine receptor M1 (Homo sapiens) (P11229 whole entry): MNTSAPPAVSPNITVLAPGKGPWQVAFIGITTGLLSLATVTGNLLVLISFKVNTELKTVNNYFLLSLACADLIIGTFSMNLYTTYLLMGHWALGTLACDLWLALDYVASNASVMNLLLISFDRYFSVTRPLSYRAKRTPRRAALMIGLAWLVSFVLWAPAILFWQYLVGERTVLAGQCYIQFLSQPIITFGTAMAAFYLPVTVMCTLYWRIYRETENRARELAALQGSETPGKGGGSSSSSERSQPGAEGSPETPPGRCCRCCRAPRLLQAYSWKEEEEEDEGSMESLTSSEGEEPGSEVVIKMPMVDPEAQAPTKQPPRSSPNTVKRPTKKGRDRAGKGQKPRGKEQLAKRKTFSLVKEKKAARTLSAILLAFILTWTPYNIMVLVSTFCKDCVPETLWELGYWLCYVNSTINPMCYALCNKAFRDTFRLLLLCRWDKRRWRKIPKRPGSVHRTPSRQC
Chain of Sodium-dependent noradrenaline transporter (Homo sapiens) (P23975 whole entry): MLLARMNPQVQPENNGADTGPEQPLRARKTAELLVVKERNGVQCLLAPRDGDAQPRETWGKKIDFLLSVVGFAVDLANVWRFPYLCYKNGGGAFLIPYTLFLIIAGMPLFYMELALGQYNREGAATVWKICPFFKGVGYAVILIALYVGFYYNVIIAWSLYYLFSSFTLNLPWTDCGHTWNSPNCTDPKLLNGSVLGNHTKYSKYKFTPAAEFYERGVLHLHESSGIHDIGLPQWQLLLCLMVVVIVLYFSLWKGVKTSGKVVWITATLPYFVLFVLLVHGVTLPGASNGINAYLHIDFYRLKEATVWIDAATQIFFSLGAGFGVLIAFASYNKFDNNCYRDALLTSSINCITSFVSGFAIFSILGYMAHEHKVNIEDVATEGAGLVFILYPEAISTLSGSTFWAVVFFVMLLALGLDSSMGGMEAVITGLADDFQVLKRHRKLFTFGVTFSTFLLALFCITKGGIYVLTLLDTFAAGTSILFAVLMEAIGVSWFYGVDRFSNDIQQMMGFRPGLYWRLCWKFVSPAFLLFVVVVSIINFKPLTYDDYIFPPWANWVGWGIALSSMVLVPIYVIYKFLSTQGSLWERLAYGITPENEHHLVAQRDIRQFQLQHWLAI
Chain of Death-associated protein kinase 3 (Homo sapiens) (O43293 whole entry, looked up): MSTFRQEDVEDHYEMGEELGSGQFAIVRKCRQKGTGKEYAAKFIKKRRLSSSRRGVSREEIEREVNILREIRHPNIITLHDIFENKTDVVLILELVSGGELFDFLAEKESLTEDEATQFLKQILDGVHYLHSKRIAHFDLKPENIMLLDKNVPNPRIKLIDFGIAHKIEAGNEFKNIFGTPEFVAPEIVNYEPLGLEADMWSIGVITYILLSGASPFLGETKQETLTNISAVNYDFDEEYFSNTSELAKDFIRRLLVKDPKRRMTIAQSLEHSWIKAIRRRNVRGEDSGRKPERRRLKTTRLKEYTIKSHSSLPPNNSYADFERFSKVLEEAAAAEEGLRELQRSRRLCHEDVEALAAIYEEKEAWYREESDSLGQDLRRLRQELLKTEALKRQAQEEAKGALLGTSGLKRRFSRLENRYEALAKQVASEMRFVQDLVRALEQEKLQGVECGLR
Chain of Substance-P receptor (Homo sapiens) (P25103 whole entry): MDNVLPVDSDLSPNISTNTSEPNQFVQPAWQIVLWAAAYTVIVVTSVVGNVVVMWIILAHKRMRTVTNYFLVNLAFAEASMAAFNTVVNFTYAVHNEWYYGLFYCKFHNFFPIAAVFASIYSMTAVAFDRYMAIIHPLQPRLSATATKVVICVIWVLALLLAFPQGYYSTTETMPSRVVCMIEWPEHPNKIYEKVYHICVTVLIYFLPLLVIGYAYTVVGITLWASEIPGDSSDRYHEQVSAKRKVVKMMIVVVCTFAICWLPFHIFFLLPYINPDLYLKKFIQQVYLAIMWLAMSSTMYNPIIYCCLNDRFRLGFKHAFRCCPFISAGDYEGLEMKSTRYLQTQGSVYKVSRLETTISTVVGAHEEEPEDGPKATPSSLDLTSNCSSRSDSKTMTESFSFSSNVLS
Chain of Histamine H3 receptor (Homo sapiens) (Q9Y5N1 whole entry): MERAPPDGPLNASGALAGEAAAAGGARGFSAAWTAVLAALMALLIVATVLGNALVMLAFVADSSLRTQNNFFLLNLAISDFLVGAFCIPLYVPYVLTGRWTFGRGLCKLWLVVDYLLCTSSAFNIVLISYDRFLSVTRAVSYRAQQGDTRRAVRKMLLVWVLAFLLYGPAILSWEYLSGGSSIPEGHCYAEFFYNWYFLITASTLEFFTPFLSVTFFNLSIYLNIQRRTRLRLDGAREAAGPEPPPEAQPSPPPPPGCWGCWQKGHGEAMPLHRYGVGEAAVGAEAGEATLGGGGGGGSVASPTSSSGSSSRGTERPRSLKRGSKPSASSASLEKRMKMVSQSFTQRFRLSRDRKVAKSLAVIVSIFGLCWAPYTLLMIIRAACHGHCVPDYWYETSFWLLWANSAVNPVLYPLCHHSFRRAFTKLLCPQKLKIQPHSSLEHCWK
Chain of Adenosine receptor A1 (Homo sapiens) (P30542 whole entry): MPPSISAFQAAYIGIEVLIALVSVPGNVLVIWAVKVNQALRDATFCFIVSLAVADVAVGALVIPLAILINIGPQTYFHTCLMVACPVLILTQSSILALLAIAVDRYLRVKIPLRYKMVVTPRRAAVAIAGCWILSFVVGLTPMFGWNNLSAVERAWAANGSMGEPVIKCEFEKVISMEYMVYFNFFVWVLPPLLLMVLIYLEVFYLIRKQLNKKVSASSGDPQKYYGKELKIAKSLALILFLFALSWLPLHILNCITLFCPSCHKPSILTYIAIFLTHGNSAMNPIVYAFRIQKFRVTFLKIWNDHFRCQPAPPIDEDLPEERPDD

Ki [1]: 88.8 nM
SMILES: Cc1cc(C)n2nc(C)c(S(=O)(=O)c3ccccc3)c2n1

Ki [1]: 2960 nM
SMILES: Cc1cc(C)n2nc([S+](C)[O-])c(S(=O)(=O)c3ccccc3)c2n1 (stereo not given)

Activity [3]: inactive
Activity [4]: inactive
Activity [5]: inactive
Activity [6]: inactive
Activity [7]: inactive
Activity [8]: inactive
Activity [9]: inactive
Activity [10]: inactive
Ki [2]: 0.2 nM
Activity [12]: inactive
Activity [13]: inactive
Activity [14]: inactive
Activity [15]: inactive
Activity [16]: inactive
Activity [17]: inactive
Activity [18]: inactive
Ratio (Homo sapiens): 5000
Activity [19]: inactive
Activity [20]: inactive
Activity [21]: inactive
Activity [22]: inactive
Activity [23]: inactive
Activity [24]: inactive
Activity [25]: inactive
Activity [26]: inactive
Activity [27]: inactive
Activity [28]: inactive
Activity [29]: inactive
Activity [30]: inactive
Activity [31]: inactive
Activity [32]: inactive
Activity [33]: inactive
Activity [35]: inactive
Activity [37]: inactive
Activity [38]: inactive
Activity [39]: inactive
Activity [40]: inactive
Activity [41]: inactive
Activity [42]: inactive
Activity [43]: inactive
Activity [44]: inactive
Activity [45]: inactive
Activity [46]: inactive
Activity [47]: inactive
Activity [48]: inactive
Activity [49]: inactive
Activity [50]: inactive
Activity [51]: inactive
Activity [52]: inactive
Activity [53]: inactive
Activity [54]: inactive
Activity [55]: inactive
SMILES: CNc1nn2c(C)cc(C)nc2c1S(=O)(=O)c1ccccc1
Activity [11]: inactive
Ratio (HEK293): 1000
IC50 [34]: > 30 µM
Activity [36]: inactive
Activity [56]: inactive

Ki [1]: 14.5 nM
SMILES: Cc1cc(C)n2nc(N(C)C)c(S(=O)(=O)c3ccccc3)c2n1

Ki [1]: 1.91 nM
SMILES: CCSc1nn2c(C)cc(C)nc2c1S(=O)(=O)c1ccccc1

Ki [2]: 2 nM
SMILES: CSc1nn2c(C)cc(C)nc2c1S(=O)(=O)c1ccccc1

Ki [1]: 561 nM
SMILES: Cc1cc(C)n2ncc(S(=O)(=O)c3ccccc3)c2n1

Continued, molecule first:

SMILES: Cc1cc(C)n2nc(NCCCN(C)C)c(S(=O)(=O)c3ccccc3)c2n1
Ki [1]: 764 nM

SMILES: Cc1cc(C)n2nc(N(C)CCN(C)C)c(S(=O)(=O)c3ccccc3)c2n1
Ki [1]: 489 nM

SMILES: Cc1cc(C)n2nc(N3CCNCC3)c(S(=O)(=O)c3ccccc3)c2n1
Ki [1]: 1380 nM

SMILES: Cc1cc(C)n2nc(OCCO)c(S(=O)(=O)c3ccccc3)c2n1
Ki [2]: 22.2 nM
Ki [1]: 283 nM

SMILES: Cc1cc(C)n2nc(NCCN(C)C)c(S(=O)(=O)c3ccccc3)c2n1
Ki [1]: 2600 nM

SMILES: Cc1cc(C)n2nc(OCCN(C)C)c(S(=O)(=O)c3ccccc3)c2n1
Ki [1]: 2200 nM
